# Molecular target: T1, Fatty-acid amide hydrolase 1 (Rattus norvegicus, UniProt P97612)
# T1 sequence (P97612 whole entry): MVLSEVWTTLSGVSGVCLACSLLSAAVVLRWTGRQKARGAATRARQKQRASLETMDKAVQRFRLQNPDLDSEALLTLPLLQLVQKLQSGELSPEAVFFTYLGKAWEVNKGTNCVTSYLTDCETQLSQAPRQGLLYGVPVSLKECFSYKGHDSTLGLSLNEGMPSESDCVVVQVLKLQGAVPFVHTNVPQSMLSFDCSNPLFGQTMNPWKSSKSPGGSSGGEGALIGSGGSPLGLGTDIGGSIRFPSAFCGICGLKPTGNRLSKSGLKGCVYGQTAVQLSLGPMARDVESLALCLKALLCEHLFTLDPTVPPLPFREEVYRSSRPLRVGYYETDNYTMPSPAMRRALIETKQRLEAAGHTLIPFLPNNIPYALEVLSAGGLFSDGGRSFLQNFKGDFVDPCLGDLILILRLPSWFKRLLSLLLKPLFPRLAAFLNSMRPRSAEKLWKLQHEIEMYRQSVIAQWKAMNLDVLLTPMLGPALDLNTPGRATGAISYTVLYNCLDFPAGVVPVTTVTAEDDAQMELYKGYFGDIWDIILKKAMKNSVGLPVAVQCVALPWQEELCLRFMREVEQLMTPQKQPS
# Test: Inhibition of rat FAAH expressed in E. coli assessed as [14C]-labeled oleamide to oleic acid conversion
row,SMILES,Ki
1,COC(=O)c1cccc(-c2cnc(C(=O)C3Cc4ccc(-c5ccccc5)cc4C3)o2)n1 (racemic),0.0062 µM
2,O=C(O)c1cccc(-c2cnc(C(=O)[C@@H]3CCc4cc(-c5ccccc5)ccc4C3)o2)n1,0.5 µM
3,O=C(c1ncco1)[C@@H]1CCc2cc(-c3ccccc3)ccc2C1,0.46 µM
4,O=C(c1ncco1)[C@@H]1Cc2ccc(Oc3ccccc3)cc2C1,0.2 µM
5,O=C(O)c1cccc(-c2cnc(C(=O)[C@@H]3Cc4ccc(OCc5ccccc5)cc4C3)o2)n1,0.66 µM
6,O=C(c1ncco1)[C@H]1CCc2ccccc2C1,5.1 µM
7,COC(=O)c1cccc(-c2cnc(C(=O)[C@@H]3CCc4cc(-c5ccccc5)ccc4C3)o2)n1,0.7 µM
8,O=C(c1ncc(-c2ccccn2)o1)[C@@H]1CCc2cc(-c3ccccc3)ccc2C1,0.24 µM
9,O=C(O)c1cccc(-c2cnc(C(=O)[C@@H]3CCc4cc(OCc5ccccc5)ccc4C3)o2)n1,0.74 µM
10,COC(=O)c1cnc(C(=O)[C@@H]2CCc3cc(-c4ccccc4)ccc3C2)o1,1.4 µM
11,O=C(c1ncco1)[C@@H]1Cc2ccc(-c3ccccc3)cc2C1,0.14 µM
12,O=C(c1ncc(-c2ccccn2)o1)[C@H]1CCc2ccccc2C1,0.43 µM
13,COC(=O)c1cccc(-c2cnc(C(=O)[C@@H]3Cc4ccc(Oc5ccccc5)cc4C3)o2)n1,0.79 µM
14,O=C(O)c1cccc(-c2cnc(C(=O)C3Cc4ccc(-c5ccccc5)cc4C3)o2)n1 (racemic),0.057 µM
15,O=C(O)c1cccc(-c2cnc(C(=O)[C@@H]3CCc4cc(Oc5ccccc5)ccc4C3)o2)n1,0.22 µM
16,O=C(c1ncc(I)o1)[C@@H]1CCc2cc(OCc3ccccc3)ccc2C1,0.7 µM
17,COC(=O)c1cccc(-c2cnc(C(=O)[C@@H]3CCc4cc(Oc5ccccc5)ccc4C3)o2)n1,0.87 µM
18,O=C(c1ncc(-c2ccccn2)o1)[C@@H]1CCc2cc(Oc3ccccc3)ccc2C1,0.29 µM
19,O=C(O)c1cccc(-c2cnc(C(=O)[C@@H]3Cc4ccc(Oc5ccccc5)cc4C3)o2)n1,0.55 µM
20,O=C(c1ncc(-c2ccccn2)o1)[C@@H]1CCc2cc(OCc3ccccc3)ccc2C1,0.3 µM
21,O=C(c1ncc(-c2ccccn2)o1)[C@@H]1CCc2ccccc2C1,3.2 µM
22,O=C(c1ncco1)[C@@H]1CCc2cc(Oc3ccccc3)ccc2C1,0.41 µM
23,COC(=O)c1cccc(-c2cnc(C(=O)[C@@H]3CCc4cc(OCc5ccccc5)ccc4C3)o2)n1,4.5 µM
24,O=C(c1ncc(-c2ccccn2)o1)[C@@H]1Cc2ccc(-c3ccccc3)cc2C1,0.6 µM
25,O=C(c1ncco1)[C@@H]1CCc2ccccc2C1,12 µM

# Further lines, results first:
row,Ki,SMILES
1,0.051 µM,O=C(O)c1cccc(-c2cnc(C(=O)[C@H]3Cc4ccc(OCc5ccccc5)cc4C3)o2)n1
2,0.0015 µM,COC(=O)c1nnc(C(=O)[C@H]2CCc3cc(Oc4ccccc4)ccc3C2)o1
3,0.12 µM,N#Cc1cnc(C(=O)[C@@H]2CCc3cc(OCc4ccccc4)ccc3C2)o1
4,0.0063 µM,O=C(c1nnc(-c2ccccn2)o1)[C@@H]1CCc2cc(Oc3ccccc3)ccc2C1
5,0.027 µM,O=C(c1ncco1)[C@H]1Cc2ccc(-c3ccccc3)cc2C1
6,0.087 µM,O=C(c1ncco1)[C@@H]1CCc2cc(OCc3ccccc3)ccc2C1
7,0.098 µM,COC(=O)c1cccc(-c2cnc(C(=O)[C@H]3Cc4ccc(Oc5ccccc5)cc4C3)o2)n1
8,0.0014 µM,O=C(c1ncc(-c2ccccn2)o1)[C@H]1Cc2ccc(OCc3ccccc3)cc2C1
9,0.034 µM,O=C(O)c1cccc(-c2cnc(C(=O)[C@H]3CCc4cc(OCc5ccccc5)ccc4C3)o2)n1
10,0.0022 µM,O=C(c1ncco1)[C@H]1CCc2cc(Oc3ccccc3)ccc2C1
11,0.0022 µM,COC(=O)c1cccc(-c2cnc(C(=O)[C@H]3CCc4cc(Oc5ccccc5)ccc4C3)o2)n1
12,0.0072 µM,O=C(c1ncc(-c2ccccn2)o1)[C@H]1CCc2cc(-c3ccccc3)ccc2C1
13,0.062 µM,N#Cc1cnc(C(=O)[C@@H]2CCc3cc(-c4ccccc4)ccc3C2)o1
14,0.0005 µM,O=C(c1nnco1)[C@H]1CCc2cc(Oc3ccccc3)ccc2C1
15,0.0061 µM,O=C(c1ncco1)[C@H]1CCc2cc(OCc3ccccc3)ccc2C1
16,0.027 µM,COC(=O)c1cccc(-c2cnc(C(=O)[C@H]3CCc4cc(-c5ccccc5)ccc4C3)o2)n1
17,0.0032 µM,O=C(c1ncc(-c2ccccn2)o1)[C@H]1CCc2cc(OCc3ccccc3)ccc2C1
18,0.0041 µM,O=C(c1ncc(I)o1)[C@H]1CCc2cc(OCc3ccccc3)ccc2C1
19,0.0019 µM,O=C(c1ncc(-c2ccccn2)o1)[C@H]1Cc2ccc(-c3ccccc3)cc2C1
20,0.042 µM,O=C(c1ncc(-c2ccccn2)o1)[C@@H]1Cc2ccc(Oc3ccccc3)cc2C1
21,0.008 µM,O=C(c1ncc(I)o1)C1CCc2cc(OCc3ccccc3)ccc2C1 (racemic)

row,Ki,SMILES
1,0.057 µM,O=C(c1ncco1)[C@H]1CCc2cc(-c3ccccc3)ccc2C1
2,0.071 µM,O=C(O)c1cccc(-c2cnc(C(=O)[C@H]3Cc4ccc(Oc5ccccc5)cc4C3)o2)n1
3,0.059 µM,COC(=O)c1cnc(C(=O)[C@@H]2CCc3cc(Oc4ccccc4)ccc3C2)o1
4,0.001 µM,O=C(c1nnc(-c2ccccn2)o1)[C@H]1CCc2cc(Oc3ccccc3)ccc2C1
5,0.053 µM,COC(=O)c1cnc(C(=O)[C@@H]2CCc3cc(OCc4ccccc4)ccc3C2)o1
6,0.054 µM,N#Cc1cnc(C(=O)[C@@H]2CCc3cc(Oc4ccccc4)ccc3C2)o1
7,0.0054 µM,COC(=O)c1cnc(C(=O)[C@H]2CCc3cc(Oc4ccccc4)ccc3C2)o1
8,0.0029 µM,COC(=O)c1cnc(C(=O)[C@H]2CCc3cc(OCc4ccccc4)ccc3C2)o1
9,0.039 µM,O=C(O)c1cccc(-c2cnc(C(=O)[C@H]3CCc4cc(-c5ccccc5)ccc4C3)o2)n1
10,0.055 µM,COC(=O)c1cnc(C(=O)[C@H]2CCc3cc(-c4ccccc4)ccc3C2)o1
11,0.0034 µM,N#Cc1cnc(C(=O)[C@H]2CCc3cc(-c4ccccc4)ccc3C2)o1
12,0.0014 µM,O=C(c1nnco1)[C@@H]1CCc2cc(Oc3ccccc3)ccc2C1
13,0.018 µM,COC(=O)c1cccc(-c2cnc(C(=O)[C@H]3CCc4cc(OCc5ccccc5)ccc4C3)o2)n1
14,0.0032 µM,N#Cc1cnc(C(=O)[C@H]2CCc3cc(OCc4ccccc4)ccc3C2)o1
15,0.0021 µM,O=C(c1ncc(-c2ccccn2)o1)[C@H]1Cc2ccc(Oc3ccccc3)cc2C1
16,0.0013 µM,N#Cc1cnc(C(=O)[C@H]2CCc3cc(Oc4ccccc4)ccc3C2)o1
17,0.01 µM,O=C(c1ncco1)[C@H]1Cc2ccc(Oc3ccccc3)cc2C1
18,0.11 µM,O=C(c1ncc(-c2ccccn2)o1)[C@@H]1Cc2ccc(OCc3ccccc3)cc2C1
19,0.13 µM,COC(=O)c1cccc(-c2cnc(C(=O)[C@@H]3Cc4ccc(OCc5ccccc5)cc4C3)o2)n1
20,0.0058 µM,COC(=O)c1cccc(-c2cnc(C(=O)[C@H]3Cc4ccc(OCc5ccccc5)cc4C3)o2)n1
21,0.0016 µM,COC(=O)c1nnc(C(=O)[C@@H]2CCc3cc(Oc4ccccc4)ccc3C2)o1

# Molecular target: not listed separately
# Test: Inhibition of full-length human FAAH expressed in COS-7 cells assessed as [14C]-labeled oleamide to oleic acid conversion
# Assay type: cell-based
# In short: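 Substrate 20 μM 14C-oleamide; three inhibitor concentrations. Reaction stopped in 0.1 N HCl at three time points, extracted with EtOAc and read by TLC.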
row,Ki,SMILES
1,> 0.024 µM,O=C(c1ncco1)C1Cc2ccc(OCc3ccccc3)cc2C1 (racemic)
2,> 10 µM,COC(=O)c1cccc(-c2cnc(C(=O)C3CCc4cc(OCc5ccccc5)ccc4C3)o2)n1 (racemic)
3,> 10 µM,COC(=O)c1cccc(-c2cnc(C(=O)C3Cc4ccc(OCc5ccccc5)cc4C3)o2)n1 (racemic)
4,> 10 µM,O=C(c1ncco1)C1CCc2cc(OCc3ccccc3)ccc2C1 (racemic)

# Source: ChEMBL document CHEMBL1765010, “Reversible competitive α-ketoheterocycle inhibitors of fatty acid amide hydrolase containing additional conformational constraints in the acyl side chain: orally active, long-acting analgesics” (J Med Chem, 2011)
